# Hits are enriched below; roughly 0.79% of the tested compounds scored in any of these assays.
# hIAP activ: human IAP activators, primary screen, biochemical, luminescence, uHTS; Intestinal-type alkaline phosphatase (Homo sapiens), P09923; purified human IAP, CDP-Star luminescence, 30 min; hits give high values; 1 = vehicle-only enzyme, 0 = enzyme-free background; activation factor at 10 µM; 330,000 tested, 0.16% active; AID 2524, 2010;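 active means activation factor of the enzyme at least 2-fold when tested at 20 µM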
# Target sequence (P09923 whole entry, looked up): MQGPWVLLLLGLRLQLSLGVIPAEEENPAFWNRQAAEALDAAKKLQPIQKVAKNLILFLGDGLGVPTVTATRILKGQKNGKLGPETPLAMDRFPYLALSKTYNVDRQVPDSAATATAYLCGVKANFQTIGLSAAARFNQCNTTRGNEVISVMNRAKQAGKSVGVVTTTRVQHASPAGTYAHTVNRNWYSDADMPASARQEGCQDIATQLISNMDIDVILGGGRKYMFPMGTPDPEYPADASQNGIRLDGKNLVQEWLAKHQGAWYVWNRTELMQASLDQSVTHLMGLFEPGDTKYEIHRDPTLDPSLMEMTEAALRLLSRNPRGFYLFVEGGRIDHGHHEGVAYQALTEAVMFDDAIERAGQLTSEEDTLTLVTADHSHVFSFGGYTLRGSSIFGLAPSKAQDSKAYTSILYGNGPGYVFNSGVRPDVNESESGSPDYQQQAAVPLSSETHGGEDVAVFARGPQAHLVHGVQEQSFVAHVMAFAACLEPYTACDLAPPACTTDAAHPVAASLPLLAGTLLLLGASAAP
# mIAP block: inhibitors of mouse IAP, primary screen, biochemical, luminescence, uHTS | purified mouse IAP, CDP-Star luminescence, 30 min | inhibition, % at 10 µM | 330,000 tested, 0.2% active | intestinal alkaline phosphatase [Mus musculus];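 active means inhibition of at least 40% at 10 µM in the primary screen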;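 further: plate controls were DMSO with enzyme for no effect and no enzyme wells for full effect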
# hIAP block: human IAP inhibitors, primary screen, biochemical, luminescence, uHTS. inhibition, % at 10 µM. Intestinal-type alkaline phosphatase (Homo sapiens), P09923. 330,000 tested, 0.12% active. AID 2544, 2010. purified IAP, CDP-Star luminescence, 30 min;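 active means inhibition reaching a set limit with compound at 10 µM in the primary screen, cut at about 35% in these data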;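 further: plate controls were DMSO wells with enzyme for no effect and no-enzyme buffer wells for full effect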
# bIAP activator: bovine intestinal alkaline phosphatase activators, primary screen, biochemical, bovine IAP, CDP-star luminescence | alkaline phosphatase, intestinal [Bos taurus] | purified bovine IAP, 30 min; hits give high values; fold of DMSO-control signal, blank-subtracted | activation factor at 20 µM | 200,000 tested, 0.17% active;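 active means activation factor of 2 or more at 20 µM, a signal rise over negative controls twice the positive control's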
# mIAP act: activators of mouse IAP, primary screen, biochemical, luminescence, uHTS; muIAP, CDP-Star luminescence, 30 min; hits give high values; 1 = vehicle-only enzyme signal, 0 = enzyme-free wells; intestinal alkaline phosphatase [Mus musculus]; 330,000 tested, 0.24% active; activation factor at 10 µM;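 active means activation factor of at least 2 at 20 µM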
#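 Assay system: mouse IAP enzyme / Compound: DMSO-dissolved test compounds / Timing: 30 min, room temperature / Measured by: luminescence from enzymatic CDP-Star hydrolysis / Control set: DMSO-only wells, enzyme-free buffer wells as negative control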
# bIAP inh: bovine intestinal alkaline phosphatase inhibitors, primary screen, selectivity assay for TNAP inhibitor project, biochemical, bovine IAP, CDP-star luminescence | alkaline phosphatase, intestinal [Bos taurus] | purified bovine IAP, 30 min | inhibition, % at 20 µM | 190,000 tested, under 10 active | AID 1019, 2008;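 active means over 50% inhibition of intestinal alkaline phosphatase at 20 µM in the single-dose screen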
#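 test system = bovine IAP enzyme | medium = DEA buffer 100 mM, pH 9.8, with MgCl2 1.0 mM, ZnCl2 0.02 mM | detection = luminescence | dosing = single compound dose of 20 µM, 2% DMSO final | incubation = 30 min reaction at room temperature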
# The depositor's hits bear a star; i = inactive; . = not tested or not shown.
SMILES,hIAP activ,mIAP block,hIAP block,bIAP activator,mIAP act,bIAP inh
Cc1cc(C)nc(/N=C(\N)Nc2ccc(OCc3ccccc3)cc2)n1,2.1*,-70,-108,6.2*,1.7,i
Cc1cccc(NC(=O)C2C(c3ccccc3)C2(Cl)Cl)c1 (stereo unspecified),1.2,-147,-20,1,2.5*,1
O=C(Nc1ccc(F)cc1)Nc1ccccc1N1CCCCC1,1.1,-161,-11,.,2.6*,.
O=C(CSCc1ccco1)c1ccc(Cl)s1,0.99,45*,1,0.9,0.55,13
CCCCNC(=O)c1cn(CC)c2ccc(S(=O)(=O)N3CCCC3)cc2c1=O,0.82,-2,18,.,1,.
Cc1ccc(NP(=O)(Nc2ccc(C)cc2)Nc2ccc(C)cc2)cc1,1.3,-146,-25,1.2,2.5*,-22
CCOC(=O)c1c(N)sc(=S)c2c1CCC2,0.96,41*,4,0.9,0.59,6
O=C(Cc1ccc(Cl)cc1)Nc1cccc(S(=O)(=O)N2CCCCC2)c1,0.89,-112,11,.,2.1*,.
COc1ccc(Cl)cc1NC(=O)C(C)N1CCN(C/C=C/c2ccccc2)CC1 (stereo unspecified),0.82,-12,18,3.3*,1.1,-234
Cc1ccc(C(=O)C2CCN(C(=S)NCCCOC(C)C)CC2)cc1,1.1,2,-8,.,0.98,.
O=C(NCCc1cccc(Cl)c1)c1cc2ccccc2oc1=O,1,41*,-3,.,0.59,.
O=C(c1ccc(Cl)cc1)N(Cc1cccs1)C1CCS(=O)(=O)C1 (stereo unspecified),1,-1,-2,1,1,1
Cc1ccc(C(=O)OCCOc2cccc(Cl)c2)cc1S(=O)(=O)N1CCOCC1,1,4,-5,.,0.96,.
O=C(O)COc1ccc2c3c(c(=O)oc2c1)CCCC3,1,-2,0,1,1,-4
NS(=O)(=O)c1ccc(N2N=C(c3ccccc3)CC2c2ccccc2)cc1 (stereo unspecified),1.4,-105,-37,0.9,2.1*,12
C[C@H](CO)N1C[C@H](C)[C@@H](CN(C)C(=O)Nc2ccc(C(F)(F)F)cc2)Oc2ccc(NC(=O)NC3CCCCC3)cc2C1=O,1.2,-212,-24,.,3.1*,.
COc1ccc(S(=O)(=O)N2CCCC2c2cccs2)cc1 (stereo unspecified),0.81,5,19,.,0.95,.
COC(=O)c1cccc(NC(=O)NC23CC4CC(CC(C4)C2)C3)c1,0.98,-156,2,1,2.6*,2
COc1ccc(CNC(=O)CN(C(=O)CCC(=O)Nc2ccccn2)c2ccc3c(c2)OCO3)cc1,0.95,1,5,.,0.99,.
Cc1cc2nnc(SCC(=O)NCC(c3ccccc3)N(C)C)n2c2ccccc12 (stereo unspecified),0.93,4,7,.,0.95,.
C[C@H](CO)N1C[C@H](C)[C@@H](CN(C)S(=O)(=O)c2cccs2)Oc2c(NC(=O)Nc3ccc4c(c3)OCO4)cccc2C1=O,0.96,-16,4,.,1.2,.
CCc1ccc(-c2nc(CN3CCC(C(=O)NCCN(CC)c4ccccc4)CC3)c(C)o2)cc1,0.76,-101,24,4.4*,2*,-336
CC1CCCCC1NC(=S)Nc1ccc(Cl)cc1Cl (stereo unspecified),1.1,-178,-5,1,2.8*,-2
O=C(Nc1cc(Cl)cc(Cl)c1)C(c1ccccc1)N1CCCCC1 (stereo unspecified),1.1,-198,-12,1,3*,5
Cc1cc(NCCCn2ccnc2)n2nc(-c3ccc(F)cc3)cc2n1,1.2,-2,-22,1.4,1,-44
CCN(CCNC(=O)C1CCN(Cc2nc(-c3ccc(Cl)cc3)oc2C)CC1)c1ccccc1,0.87,-35,13,1.6,1.4,-60
CCN(CC)C(=O)NCc1c(C)cc(C)cc1C,0.92,3,8,1,0.97,1
